Data from the EternaBench riboswitch data.

Tested on: MS2 coat protein
Assay: apparent Kd, MS2 coat protein; higher = weaker binding; RNA-MaP array; theophylline 2 mM where present
Outline: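 The titrant was SNAP-549-labelled MS2 coat protein, run from 0.7 or 1.5 nM in doubling steps to 3 µM. It was applied to designs transcribed by stalled E. coli RNA polymerase on Illumina sequencing-chip clusters, without ligand first and then with constant ligand, in 100 mM Tris-HCl pH 7.5, 80 mM KCl, 4 mM MgCl2, BSA, DTT, yeast tRNA and Tween-20. The apparent Kd is the median of filtered per-cluster binding-curve fits, with green signal normalised to red-channel RNA signal and control-cluster median Fmax.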

[1] = designed as: OFF switch for theophylline, no ligand
[2] = ligand present: theophylline, designed as: OFF switch for theophylline
[3] = designed as: ON switch for theophylline, no ligand
[4] = ligand present: theophylline, designed as: ON switch for theophylline

Sequence | apparent Kd [1] [nM] | apparent Kd [2] [nM] | apparent Kd [3] [nM] | apparent Kd [4] [nM]
CAUAUUGUAACUGAUACCAGUGUACUGACAUGAGGAUCACCCAUGUUGGGUUUUGUUGUACACCCUUGGCAGCAGAAUCAAUAUG | 68.7 | 89.2 | – | –
CUCGAGGCCGGUGAUACCAGACACGAAACUAUACAUGAGGAUCACCCAUGUCAAACAACGGUCCCUUGGCAGCAUGGGUGUAUCC | – | – | 68.9 | 64.5
ACCUACACGGAGACGUGUAGGAGUAAUGAUACCAGCAUGGAGACAUGCCCUUGGCAGCGUUACAUGAGGAUCACCCAUGUGGUGC | 21.1 | 483 | – | –
UUAAUGGAGCUUUUAUUUACGAUUUCUGAUACCAGUGUUUCAUUUCACCCUUGGCAGCAGUGACAUGAGGAUCACCCAUGUAAUA | – | – | 25.7 | 22.8
AUAACAUGAGGAUCACCCAUGUAAGGUGAUACCAGACGAAGUAAAGUCCCUUGGCAGCACAAGCAUAGUUGCGAAUAUUGAUAGA | – | – | 469 | 63.1
UGGUUUGUGAUGGAUACCAGCAGAGAAAACGUUUAUCCUAACAUGAGGAUCACCCAUGUAUGCCCUUGGCAGCUGUUGUGGGCUA | 32 | 34.9 | – | –
CCAUAAGUAACUGAUACCAGUGUACUGACAUGAGGAUCACCCAUGUUGGGUUUUGUUGUACACCCUUGGCAGCAGAAUCUUGUGG | 63 | 90.3 | – | –
CGUAUUGUAACUGAUACCAGUGUACUGACAUGAGGAUCACCCAUGUUGGGUUUUGUUGUACACCCUUGGCAGCAGAAUCAAUACG | 68.7 | 122 | – | –
AUAACAUGAGGAUCACCCAUGUAAGCAGAUACCAGCUAGGAAACUAGCCCUUGGCAGCUGCAAGGUGAUCCUAAUGCAGCUGCAA | 154 | 119 | – | –
GCACCAGGUACGGAUACCAGCUAUAGGCCCAAUGGGCGACAUGAGGAUCACCCAUGUGAUGGCCCUUGGCAGCUGUACCUGGUGC | – | – | 211 | 24.1
AUGUAAGUGGUGUCACUGUGGUCUAGUGAUACCAGUAUCGAAAGAUACCCUUGGCAGCGCUAGAACAUGAGGAUCACCCAUGUUU | 68.8 | 34.3 | – | –
ACGAACGAUAGUGAUACCAGACGUACAUGAGGAUCACCCAUGUUAUACACAUGGUUUAUUGUCCCUUGGCAGCACGUUAAGUUCG | 274 | 295 | – | –
GAGCUGAUGUAGAAAUUUUAUUUAUGAGAUACCAGUACAGAAAUGUACCCUUGGCAGCUCAUUUUUACAUGAGGAUCACCCAUGU | 12.5 | 13.8 | – | –
AGAUCUUUCGAAAGAAGGAUCUUGGCUGAUACCAGAGACGAAAGUCUCCCUUGGCAGCAGUGCCAACAUGAGGAUCACCCAUGUA | – | – | 45.8 | 24.1
UAAAAUAAAAGGGUGAAGGUAUAAACAGAUACCAGCCAGAUAACUGGCCCUUGGCAGCUGAAUGACAUGAGGAUCACCCAUGUCU | – | – | 12 | 33.3
GAUGAUAUUGCAGAUACCAGACACAUGAGGAUCACCCAUGUCGCUGGGUUACUGGGUCGUGUCCCUUGGCAGCUGCGAUAUCAUC | 44 | 339 | – | –
UUUACAUGAGGAUCACCCAUGUGCCAUGAUACCAGACAUGAAAAUGUCCCUUGGCAGCAUGAGUGAUGCAUCCGAAAGGAUGUUU | – | – | 81.6 | 611
GCACCAGGUACGGAUACCAGACGUUGCCAAACAGGGUGACAUGAGGAUCACCCAUGUACUGUCCCUUGGCAGCCGUACCUGGUGC | 22.3 | 653 | – | –
UUCUGGACCCGUGAUACCAGAGACAUGAGGAUCACCCAUGUACAUGAGGAUCACCCAUGUCUCCCUUGGCAGCACUGCAGGGAGC | 115 | 875 | – | –
